From PubChem
T cruzi intra: inhibitors of intracellular Trypanosoma cruzi. intracellular Trypanosoma cruzi in host cells, plate reader. activity score (inhibition), % at 5.01 µM. 22,000 tested, 4.9% active. AID 651903; in the data active = activity score above about 55%; inconclusive = no clear call, values can overlap the other calls;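 note: parasites and compound incubated about four days before reading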
YB-1 expression: YB-1 expression inhibition. AID 434959. U2OS, qRT-PCR YB-1 vs CDIP delta delta Cp, 16 h; stronger effect = higher value; zero = DMSO, each unit about twofold. 30,000 tested, 0.37% active. delta delta Cp (YB-1 minus CDIP) (concentration not given with the values);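 active = delta delta Cp rounded down to an integer at or above 3, about 3 SD of DMSO wells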;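 note: higher means less YB-1 transcript or more CDIP transcript relative to DMSO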
INS-1E rescue: INS-1E beta cell protection from cytokine death | INS-1E cytokine-induced death, ATP luminescence, 48 h; normalised: neutral wells 0, positive control 100 | 20,000 tested, 0.1% active | protection from cytokine-induced ATP loss, % at 10 µM;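 active = mean replicate protection from cytokine-induced ATP loss at least 50% and at least 75% of replicates each reaching 50%; inconclusive = meets only one of the two criteria, mean or replicate share; inactive = fails both the mean and replicate share criteria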
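Assay system: INS-1E rat cells / Quantity: 8000 cells per well / Medium: RPMI without phenol red, 5% FBS / Probe or stimulus: three-cytokine cocktail (IFN-γ, TNF-α, IL-1β) / Dosing: one compound concentration, pin transfer / Timing: 48 h co-treatment, 10 min post-lysis read / Technique: CellTiter-Glo luminescence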
Each line names hits and unclear results; the compound was inactive in the other large screens. The full list was thinned out, with hits kept by preference.

COC(=O)CCCCCCC(=O)NN	none
CC1OC(OCC2OC(OCC3(C)C(O)CCC4(C)C3CCC3(C)C4CCC4C5=CC(C)(C)CCC5(C(=O)O)CCC43C)C(O)C(O)C2O)C(O)C(O)C1O (stereo not drawn)	none (no result: T cruzi intra, INS-1E rescue)
CCOc1cccc(/C=N/NC(=O)c2ccccc2O)c1OCC	none
Cc1nnc(Sc2ccc(/C=N/NC(=O)c3ccc(C(=O)NO)cc3)o2)n1C	none
Cc1ccc(O)c(/C=N/NC(=O)c2ccccn2)c1	none
C[C@@H]1CCCCO[C@@H](CN(C)Cc2ccc(C(F)(F)F)cc2)[C@@H](C)CN([C@H](C)CO)C(=O)c2cc(NC(=O)c3ccncc3)ccc2O1	none
C[C@H]1CN([C@@H](C)CO)C(=O)c2cccc(NC(=O)Nc3ccc(C(F)(F)F)cc3)c2O[C@@H]1CN(C)Cc1ccc(Oc2ccccc2)cc1	none
C[C@H](CO)N1C[C@H](C)[C@H](CN(C)Cc2ccc(Oc3ccccc3)cc2)Oc2c(NC(=O)Nc3ccc(C(F)(F)F)cc3)cccc2C1=O	T cruzi intra 62
O=C(CCCCC(=O)N/N=C/c1c(F)c(F)c(F)c(F)c1F)NO	none
C[C@@H]1CN([C@H](C)CO)C(=O)Cc2cc(NC(=O)Cc3ccccc3)ccc2O[C@H]1CN(C)Cc1ccc(C(=O)Nc2ccccc2N)cc1	none
C[C@@H]1CN([C@H](C)CO)C(=O)Cc2cc(NS(=O)(=O)c3cccs3)ccc2O[C@@H]1CN(C)S(=O)(=O)c1cccs1	none
CCC(=O)c1ccc2c(c1)N(CC(C)N(C)C)c1ccccc1S2 (stereo not drawn)	none (no result: T cruzi intra, INS-1E rescue)
C[C@H]1CN([C@@H](C)CO)C(=O)c2cc(NC(=O)Nc3ccc(C(F)(F)F)cc3)ccc2O[C@H]1CN(C)Cc1ccc(Oc2ccccc2)cc1	T cruzi intra 80.1
Cc1ccc(/C=N/NC(=O)c2ccccn2)o1	none
C[C@H]1CN([C@@H](C)CO)C(=O)Cc2cc(NC(=O)Nc3ccc(F)cc3)ccc2O[C@H]1CN(C)Cc1ccc(-c2ccccc2)cc1	none
CC(=O)O[C@H]1[C@H](Oc2ccccc2COC(=O)C2(O)C=CCCC2=O)O[C@H](COC(=O)C2(O)C=CCCC2=O)[C@@H](O)[C@@H]1O (stereo partly drawn)	none (no result: T cruzi intra, INS-1E rescue)
C[C@H](CO)N1C[C@H](C)[C@@H](CN(C)Cc2ccc(Oc3ccccc3)cc2)Oc2c(NC(=O)C3CCCCC3)cccc2C1=O	T cruzi intra 75
C[C@@H]1CCCCO[C@H](CN(C)S(=O)(=O)c2ccccc2)[C@@H](C)CN([C@H](C)CO)C(=O)c2cc(NC(=O)c3ccccc3)ccc2O1	none
Cc1cc(-c2ccccn2)n[nH]c1=O	none (no result: T cruzi intra, INS-1E rescue)
C[C@@H]1CN([C@H](C)CO)C(=O)Cc2cc(NS(=O)(=O)c3cccs3)ccc2O[C@@H]1CN(C)Cc1ccc(C(=O)Nc2ccccc2N)cc1	none
C[C@H](CO)N1C[C@H](C)[C@H](CN(C)Cc2ccc(C(=O)Nc3ccccc3N)cc2)Oc2ccc(NC(=O)Cc3ccccc3)cc2CC1=O	T cruzi intra 64.5
COc1ccc(-c2nc3ccc4ccccc4c3c3c2CCC3)cc1	none (no result: T cruzi intra, INS-1E rescue)
C[C@H](CO)N1C[C@H](C)[C@H](CN(C)Cc2ccc(Oc3ccccc3)cc2)Oc2ccc(NC(=O)Nc3ccc(C(F)(F)F)cc3)cc2C1=O	T cruzi intra 62.6 (no result: INS-1E rescue)
C[C@H]1CN([C@@H](C)CO)C(=O)Cc2cc(NC(=O)CCC(F)(F)F)ccc2O[C@@H]1CN(C)Cc1ccc(C(F)(F)F)cc1	T cruzi intra 64.5
COc1ccc(/C=N/NC(=O)c2cccc(C(=O)NO)c2)cc1OC	none
C=CC[C@@]12N=C(c3ccc(OCCCO)cc3)O[C@@H]1c1ccccc1N(CCS(=O)(=O)c1ccccc1)C2=O	none (no result: T cruzi intra, INS-1E rescue)
C[C@@H]1CN([C@H](C)CO)C(=O)Cc2cc(NC(=O)Nc3ccc(C(F)(F)F)cc3)ccc2O[C@H]1CN(C)Cc1ccc(C(F)(F)F)cc1	T cruzi intra 80.8
Cc1ccc(/C=N/NC(=O)CCCCCC(=O)NO)o1	INS-1E rescue 107.5
C[C@@H]1CN([C@H](C)CO)C(=O)c2cc(NS(=O)(=O)c3cccs3)ccc2O[C@@H]1CN(C)Cc1ccc(C(=O)Nc2ccccc2N)cc1	T cruzi intra 64
COc1ccc(S(=O)(=O)N(C)C[C@H]2Oc3c(NC(=O)Nc4ccc(C(F)(F)F)cc4)cccc3C(=O)N([C@@H](C)CO)C[C@@H]2C)cc1	T cruzi intra 69.8
CC(C)NC(=O)Nc1ccc2c(c1)C(=O)N([C@H](C)CO)C[C@H](C)[C@H](CN(C)Cc1ccc(-c3ccccc3)cc1)O2	none
COc1ccc(CN(C)C[C@@H]2Oc3c(NC(=O)Nc4ccccc4)cccc3C(=O)N([C@@H](C)CO)C[C@H]2C)cc1	none
C[C@@H]1CCCCO[C@@H](CN(C)Cc2ccc(C(F)(F)F)cc2)[C@@H](C)CN([C@H](C)CO)C(=O)c2cc(NC(=O)Cc3ccccc3)ccc2O1	T cruzi intra 63.1
NC(=O)c1ccccc1C(=O)c1ccccc1	none (no result: T cruzi intra, INS-1E rescue)
COc1ccc(S(=O)(=O)N(C)C[C@@H]2Oc3c(NC(=O)Nc4ccc(C(F)(F)F)cc4)cccc3C(=O)N([C@@H](C)CO)C[C@H]2C)cc1	none
C[C@@H]1CN([C@H](C)CO)C(=O)c2cc(NC(=O)Nc3ccccc3)ccc2O[C@@H]1CN(C)Cc1ccc(C(F)(F)F)cc1	none (no result: INS-1E rescue)
O=C(N/N=C/c1ccc(Br)o1)c1ccccc1O	none
C[C@@H]1CN([C@H](C)CO)C(=O)c2cccc(NC(=O)Nc3ccc(F)cc3)c2O[C@H]1CN(C)Cc1ccc(C(F)(F)F)cc1	none
CCCCc1ccc(NC(=O)N=S2CCN(c3ncc(C(F)(F)F)cc3Cl)CC2)cc1	none (no result: T cruzi intra, INS-1E rescue)
C[C@@H]1CN([C@H](C)CO)C(=O)Cc2cc(NC(=O)CCC(F)(F)F)ccc2O[C@H]1CN(C)Cc1ccc(C(F)(F)F)cc1	none
C[C@@H]1CCCCO[C@@H](CN(C)Cc2ccc(C(=O)Nc3ccccc3N)cc2)[C@@H](C)CN([C@H](C)CO)C(=O)c2cc(NC(=O)Nc3ccc(C(F)(F)F)cc3)ccc2O1	T cruzi intra 80.9
C[C@@H]1CCCCO[C@@H](CN(C)Cc2ccc(C(=O)O)cc2)[C@@H](C)CN([C@H](C)CO)C(=O)c2cc(NC(=O)Nc3ccc(C(F)(F)F)cc3)ccc2O1	none
COc1cc(C(=O)NCc2ccccc2)cc(OC)c1OC	none (no result: T cruzi intra, INS-1E rescue)
C=C(C(=O)O)[C@@H]1CC[C@@]2(C)CCC=C(C)[C@@H]2C1	none (no result: T cruzi intra, INS-1E rescue)
